Assay [1] concerns Pyricularia oryzae. Nature of the assay: Antifungal activity against Magnaporthe grisea 70-15 after 18 hrs by conidia germination assay. The assay is classed as functional, organism-based. A digest of the protocol:
(§1)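 M. grisea strain 70-15 conidia suspended in water at 5 × 10⁴/mL and exposed to compound. After 18 h, germination was scored microscopically against an inhibitor-free control. Conidia counted as affected were those that had not germinated or whose germ tubes were under 30% of control length.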

Another assay relates to HeLa. Nature of the assay: Cytotoxic activity against human HeLa S3 cells up to 50 ug/mL. Format: functional, cell-based. A digest of the protocol:
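HeLa S3 human cervix carcinoma cells were grown in DMEM with penicillin G (65 µg/mL) and streptomycin sulfate (100 µg/mL). Cells at 10⁵/mL were exposed to compound in microtiter wells at 37 °C in humidified 5% CO2. Viable cells were counted by microscopy at 24 and 48 h.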

The test system of a further assay is Rhizomucor miehei. Nature of the assay: Antifungal activity against Rhizomucor miehei Tu 284 at 50 ug/mL by disk diffusion assay. Format: functional, organism-based.
Another assay concerns Paecilomyces variotii. Briefly: Antifungal activity against Paecilomyces variotii DSM 1961 at 50 ug/mL by disk diffusion assay. Format: functional, organism-based. (In agar diffusion tests the substance spreads into inoculated agar from a disc or well.)
A further assay relates to Eremothecium coryli. Briefly: Antifungal activity against Nematospora coylii ATTC 10647 at 50 ug/mL by disk diffusion assay. Format: functional, organism-based.
The test system of assay [2] is Pyricularia oryzae. Briefly: Antifungal activity against Magnaporthe grisea 70-15 at 20 ug/mL after 18 hrs by conidia germination assay. Format: functional, organism-based. An outline of the steps: as §1
The test system of another assay is Penicillium chrysogenum. Nature of the assay: Antifungal activity against Penicillium chrysogenum DSM 848 at 50 ug/mL by disk diffusion assay. The assay is classed as functional, organism-based.
The subject of assay [3] is Pyricularia oryzae. Briefly: Antifungal activity against Magnaporthe grisea 70-15 at 25 ug/mL after 18 hrs by conidia germination assay. Format: functional. As to conditions: 70-15, 18 h. An outline of the steps: as §1

Activity calls are given as the source filed them. The rule behind the calls is not given here.

Among the data in ChEMBL document CHEMBL1156662, “Tetracyclic terpenoids from Dasyscyphus niveus, dasyscyphins D and E” (2008) are Activity and inhibition values, retold here.

The inhibition is how much of the control response was suppressed. Higher therefore signals strong suppression.

In the case of `CC(O)(CC(=O)O)CC(=O)OCC1=C[C@@]2(O)[C@H](C[C@@H]3[C@@]4(C)CCCC(C)(C)[C@@H]4CC[C@@]32C)C(=O)C1=O` (some centres undefined), the outcome in the assay on Pyricularia oryzae [1] was Active.
Turning to `Cc1ccc2c(c1O)[C@@]1(C)CC[C@H]3C(C)(C)[C@@H](O)CC[C@]3(C)[C@H]1C2`, the result with HeLa, in the assay with Rhizomucor miehei, in the assay on Paecilomyces variotii, with Eremothecium coryli and in the assay on Penicillium chrysogenum was inactive. Besides, the outcome with Pyricularia oryzae [2] was Active.
`Cc1ccc2c(c1O)[C@@]1(C)CC[C@@H]3[C@](C)(CCC[C@]3(C)O)[C@H]1C2` [DASYSCYPHIN E] registered an inhibition at 25 µg/mL in the assay with Pyricularia oryzae [3] of 100%.
Regarding `COCc1cc(O)c2c(c1O)[C@@]1(C)CC[C@H]3C(C)(C)CCC[C@]3(C)[C@H]1C2`, the outcome in the assay on Pyricularia oryzae [1] was Active.
